According to ChEMBL document CHEMBL4190191, “Cyclic Diarylheptanoids from Corylus avellana Green Leafy Covers: Determination of Their Absolute Configurations and Evaluation of Their Antioxidant and Antimicrobial Activities” (J Nat Prod, 2017):
The source made the active and inactive calls. The calls are words filed in the database; no cut-off is given here.

How the values were obtained:
Plasma [1] = assay: Antioxidant activity in human plasma assessed as inhibition of H2O2/Fe2+-induced lipid peroxidation at 10 uM after 30 mins by TBARS assay relative to control; type: functional, cell-free
Outline: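 Human donor plasma was incubated for 30 min at 37 °C with compound at 10 μM plus 4.7 mM H2O2, 3.8 mM […] and 2.5 mM EDTA. Peroxidation was read as TBARS concentration.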

A549 = assay: Cytotoxicity against human A549 cells at 10 to 100 uM by MTT assay; type: cell-based; conditions: a549, 100 µM
Outline: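 A549 human lung adenocarcinoma cells were kept in DMEM with 10% FBS, 1% penicillin/streptomycin and 2 mM L-glutamine, at 37 °C under 5% CO2. Viability was measured by MTT assay after exposure to 10–100 μM.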

Plasma [2] = assay: Antioxidant activity in human plasma assessed as inhibition of H2O2-induced lipid peroxidation at 10 uM after 30 mins by TBARS assay relative to control; type: functional, cell-free
Outline: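 Fresh plasma from medication-free donors was incubated for 30 min at 37 °C with compound (0.1–100 μM) plus 2 mM H2O2. Lipid peroxidation was quantified as TBARS. Data are from 5–9 independent experiments, as mean ± SD.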

Bacillus cereus [3] = assay: Antimicrobial activity against Bacillus cereus DSM 4313 assessed as growth inhibition at 40 ug per disc after 24 to 48 hrs (reference value: 0 millimeter); type: functional; conditions: read-out: DIZ
Pseudomonas aeruginosa [4] = assay: Antimicrobial activity against Pseudomonas aeruginosa DSM 50071 assessed as growth inhibition at 40 ug per disc after 24 to 48 hrs (reference value: 0 millimeter); type: functional; conditions: read-out: DIZ
Escherichia coli [5] = assay: Antimicrobial activity against Escherichia coli DSM 8579 assessed as growth inhibition at 40 ug per disc after 24 to 48 hrs (reference value: 0 millimeter); type: functional; conditions: read-out: DIZ
Bacillus cereus [6] = assay: Antimicrobial activity against Bacillus cereus DSM 4384 assessed as growth inhibition at 40 ug per disc after 24 to 48 hrs (reference value: 0 millimeter); type: functional; conditions: read-out: DIZ
[7] = Cytotoxicity against human DeFew cells at 10 to 100 uM by MTT assay; type: cell-based
Outline: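 DeFew human B-lymphoma cells were maintained in RPMI 1640 with 10% FBS, 1% penicillin/streptomycin and 2 mM L-glutamine, in humidified 5% CO2 at 37 °C. Cells were exposed to 10–100 μM, and viability was read by MTT.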

Staphylococcus aureus [8] = assay: Antimicrobial activity against Staphylococcus aureus DSM 25923 assessed as growth inhibition at 40 ug per disc after 24 to 48 hrs (reference value: 0 millimeter); type: functional; conditions: read-out: DIZ
Bacillus cereus [9] = assay: Antimicrobial activity against Bacillus cereus DSM 4384 assessed as growth inhibition at 20 ug per disc after 24 to 48 hrs (reference value: 0 millimeter); type: functional; conditions: read-out: DIZ
Staphylococcus aureus [10] = assay: Antimicrobial activity against Staphylococcus aureus DSM 25923 assessed as growth inhibition at 10 ug per disc after 24 to 48 hrs (reference value: 0 millimeter); type: functional; conditions: read-out: DIZ
Escherichia coli [11] = assay: Antimicrobial activity against Escherichia coli DSM 8579 assessed as growth inhibition at 10 ug per disc after 24 to 48 hrs (reference value: 0 millimeter); type: functional; conditions: read-out: DIZ
Pseudomonas aeruginosa [12] = assay: Antimicrobial activity against Pseudomonas aeruginosa DSM 50071 assessed as growth inhibition at 10 ug per disc after 24 to 48 hrs (reference value: 0 millimeter); type: functional; conditions: read-out: DIZ
Bacillus cereus [13] = assay: Antimicrobial activity against Bacillus cereus DSM 4384 assessed as growth inhibition at 10 ug per disc after 24 to 48 hrs (reference value: 0 millimeter); type: functional; conditions: read-out: DIZ
Bacillus cereus [14] = assay: Antimicrobial activity against Bacillus cereus DSM 4313 assessed as growth inhibition at 10 ug per disc after 24 to 48 hrs (reference value: 0 millimeter); type: functional; conditions: read-out: DIZ
Staphylococcus aureus [15] = assay: Antimicrobial activity against Staphylococcus aureus DSM 25923 assessed as growth inhibition at 20 ug per disc after 24 to 48 hrs (reference value: 0 millimeter); type: functional; conditions: read-out: DIZ
Escherichia coli [16] = assay: Antimicrobial activity against Escherichia coli DSM 8579 assessed as growth inhibition at 20 ug per disc after 24 to 48 hrs (reference value: 0 millimeter); type: functional; conditions: read-out: DIZ
Pseudomonas aeruginosa [17] = assay: Antimicrobial activity against Pseudomonas aeruginosa DSM 50071 assessed as growth inhibition at 20 ug per disc after 24 to 48 hrs (reference value: 0 millimeter); type: functional; conditions: read-out: DIZ
Bacillus cereus [18] = assay: Antimicrobial activity against Bacillus cereus DSM 4313 assessed as growth inhibition at 20 ug per disc after 24 to 48 hrs (reference value: 0 millimeter); type: functional; conditions: read-out: DIZ
Escherichia coli [19] = assay: Antimicrobial activity against Escherichia coli DSM 8579 assessed per disc after 24 hrs by resazurin dye-based microtiter-plate assay; type: functional
Outline: (§1)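 Resazurin microtiter-plate broth dilution. Samples in DMSO were twofold serially diluted in Mueller-Hinton broth with isosensitized broth and resazurin indicator. Bacteria were added to about 5 × 10^5 cfu/mL. Ciprofloxacin served as positive control and DMSO as negative control. Plates were run in triplicate at 37 °C for 24 h. MIC is the lowest concentration […].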

Pseudomonas aeruginosa [20] = assay: Antimicrobial activity against Pseudomonas aeruginosa DSM 50071 assessed per disc after 24 hrs by resazurin dye-based microtiter-plate assay; type: functional; outline: as §1
Bacillus cereus [21] = assay: Antimicrobial activity against Bacillus cereus DSM 4313 assessed per disc after 24 hrs by resazurin dye-based microtiter-plate assay; type: functional; outline: as §1
Bacillus cereus [22] = assay: Antimicrobial activity against Bacillus cereus DSM 4384 assessed per disc after 24 hrs by resazurin dye-based microtiter-plate assay; type: functional; outline: as §1
Staphylococcus aureus [23] = assay: Antimicrobial activity against Staphylococcus aureus DSM 25923 assessed per disc after 24 hrs by resazurin dye-based microtiter-plate assay; type: functional; outline: as §1

Row | SMILES | inhibition (Plasma [1]) | Activity (A549) | inhibition (Plasma [2]) | zone of inhibition at 40 µg/disc (Bacillus cereus [3]) | zone of inhibition at 40 µg/disc (Pseudomonas aeruginosa [4]) | zone of inhibition at 40 µg/disc (Escherichia coli [5]) | zone of inhibition at 40 µg/disc (Bacillus cereus [6]) | Activity [7] | zone of inhibition at 40 µg/disc (Staphylococcus aureus [8]) | zone of inhibition at 20 µg/disc (Bacillus cereus [9]) | zone of inhibition at 10 µg/disc (Staphylococcus aureus [10]) | zone of inhibition at 10 µg/disc (Escherichia coli [11]) | zone of inhibition at 10 µg/disc (Pseudomonas aeruginosa [12]) | zone of inhibition at 10 µg/disc (Bacillus cereus [13]) | zone of inhibition at 10 µg/disc (Bacillus cereus [14]) | zone of inhibition at 20 µg/disc (Staphylococcus aureus [15]) | zone of inhibition at 20 µg/disc (Escherichia coli [16]) | zone of inhibition at 20 µg/disc (Pseudomonas aeruginosa [17]) | zone of inhibition at 20 µg/disc (Bacillus cereus [18]) | also measured
1 | O=C(/C=C/c1ccc(O)c(O)c1)O[C@@H]1C[C@](O)(C(=O)O)C[C@@H](OC(=O)/C=C/c2ccc(O)c(O)c2)[C@H]1O | 25.5% | Non-Toxic | 24.2% | 0 mm | 0 mm | 8.33 mm | 0 mm | Non-Toxic | 6.67 mm |  |  |  |  |  |  |  |  |  |  | 
2 | C[C@@H]1O[C@@H](Oc2c(-c3ccc(O)cc3)oc3cc(O)cc(O)c3c2=O)[C@H](O)[C@H](O)[C@H]1OC(=O)/C=C/c1ccc(O)cc1 | 39.7% | Non-Toxic | 31.8% | 5.33 mm | 9.67 mm | 8.66 mm | 9.67 mm | Non-Toxic | 10.7 mm | 5 mm | 5 mm | 3 mm | 0 mm | 5 mm | 2.33 mm | 6.67 mm | 4.33 mm | 0 mm | 3.33 mm | 
3 | COC(=O)CC(O)(CC(=O)O)C(=O)O (stereo unspecified) | inactive | Non-Toxic | inactive | 5.67 mm | 0 mm | 10 mm | 0 mm | Non-Toxic | 10.7 mm |  |  |  |  |  |  |  |  |  |  | 
4 | COC(=O)CC(O)(CC(=O)OC)C(=O)OC | inactive | Non-Toxic | inactive | 0 mm | 6.67 mm | 11.3 mm | 0 mm | Non-Toxic | 11.3 mm |  |  |  |  |  |  |  |  |  |  | 
5 | C[C@@H]1O[C@@H](Oc2c(-c3cc(O)c(O)c(O)c3)oc3cc(O)cc(O)c3c2=O)[C@H](O)[C@H](O)[C@H]1O | 34.1% | Non-Toxic | 44.4% | 0 mm | 5 mm | 9.67 mm | 0 mm | Non-Toxic | 6.33 mm |  |  |  |  |  |  |  |  |  |  | 
6 | COc1cc(/C=C/C(=O)CC(=O)/C=C/c2ccc(O)c(OC)c2)ccc1O | 22.9% |  | 21.1% |  |  |  |  |  |  |  |  |  |  |  |  |  |  |  |  | 
7 | O=C1Cc2ccc(O)c(c2)-c2cc(ccc2O)C[C@@H](O)[C@@H](O)[C@@H](O)[C@H]1O (mixture of isomers) | 14.4% | Non-Toxic | 33.3% | 10.7 mm | 10 mm | 10.3 mm | 11.3 mm | Non-Toxic | 10.7 mm | 9.67 mm | 6.33 mm | 4.67 mm | 5 mm | 5.67 mm | 5.67 mm | 10 mm | 10 mm | 8.67 mm | 9.67 mm | MIC (Escherichia coli [19]): 10 µg; MIC (Pseudomonas aeruginosa [20]): 10 µg; MIC (Bacillus cereus [21]): 5 µg; MIC (Bacillus cereus [22]): 5 µg; MIC (Staphylococcus aureus [23]): 30 µg
8 | O=C1CCc2ccc(O[C@@H]3O[C@H](CO)[C@@H](O)[C@H](O)[C@H]3O)c(c2)-c2cc(ccc2O)C[C@@H](O)[C@H](O)[C@H]1O (mixture of isomers) | 23.3% | Non-Toxic | 14.7% | 5 mm | 9 mm | 0 mm | 0 mm | Non-Toxic | 11.3 mm | 0 mm | 0 mm | 0 mm | 0 mm | 0 mm | 0 mm | 0 mm | 0 mm | 0 mm | 0 mm | MIC (Escherichia coli [19]): 50 µg; MIC (Pseudomonas aeruginosa [20]): 30 µg; MIC (Bacillus cereus [21]): 30 µg; MIC (Bacillus cereus [22]): 50 µg; MIC (Staphylococcus aureus [23]): 30 µg
9 | O=C1CCc2ccc(O)c(c2)-c2cc(ccc2O)C[C@@H](O)[C@H](O)[C@H]1O (mixture of isomers) | 24.4% | Non-Toxic | 32.2% | 10.7 mm | 10.7 mm | 11.7 mm | 10.7 mm | Non-Toxic | 5.67 mm | 5 mm | 0 mm | 9.33 mm | 4.67 mm | 5 mm | 5 mm | 0 mm | 9.67 mm | 4.67 mm | 5 mm | MIC (Escherichia coli [19]): 10 µg; MIC (Pseudomonas aeruginosa [20]): 10 µg; MIC (Bacillus cereus [21]): 4 µg; MIC (Bacillus cereus [22]): 4 µg; MIC (Staphylococcus aureus [23]): 30 µg
10 | O=C1/C=C/CCc2ccc(O[C@@H]3O[C@H](CO)[C@@H](O)[C@H](O)[C@H]3O)c(c2)-c2cc(ccc2O[C@H]2OC[C@H](O)[C@H](O)[C@H]2O)CC1 (mixture of isomers) | 18.1% | Non-Toxic | 12.6% | 5 mm | 4.67 mm | 10 mm | 0 mm | Non-Toxic | 10 mm |  |  |  |  |  |  |  |  |  |  | 
11 | C[C@@H]1O[C@@H](Oc2c(-c3ccc(O)cc3)oc3cc(O)cc(O)c3c2=O)[C@H](O)[C@H](O)[C@H]1O [AFZELIN] | 20.1% | Non-Toxic | 5.7% | 0 mm | 4 mm | 10 mm | 5 mm | Non-Toxic | 10.3 mm |  |  |  |  |  |  |  |  |  |  | 
12 | O=C(O)CC(O)(CC(=O)O)C(=O)O [CITRIC ACID] | inactive | Non-Toxic | inactive | 10 mm | 9.33 mm | 10.7 mm | 0 mm | Non-Toxic | 10.7 mm |  |  |  |  |  |  |  |  |  |  | 
